According to ChEMBL document CHEMBL5724801, “EUbOPEN Chemogenomics Library - Multiplex” (2024):
“And” between values parts separate entries of the source, which are not always exact repeats. Equal values may be shown once.

Legend:
HEK-293T = test: Multiplex assay against HEK293T; format: toxicity, cell-based; settings: human
How it was run: (§1)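 Compound was added to live cells that had been stained at seeding with Hoechst33342, BioTracker Green Microtubule Cytoskeleton Dye, MitoTracker Red and Annexin V Alexa Fluor 680, and imaging followed on a CQ1 microscope at 37°C and 5% CO2. CellPathfinder machine-learning gating divided cells into Hoechst high-intensity objects or normal cells, normal cells into healthy, pyknosed or fragmented nuclei, and pyknosed cells into mitotic or apoptotic. Tubulin, mitochondrial-mass and membrane-permeability phenotypes are per cents of healthy-nucleus cells.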

Fibroblast = test: Multiplex assay against human fibroblast; format: toxicity, cell-based; how it was run: as §1
[1] = 12 h, 1 µM, compound concentration 1 uM
[2] = 12 h, 10 µM, compound concentration 10 uM
[3] = 24 h, 1 µM, compound concentration 1 uM
[4] = 24 h, 10 µM, compound concentration 10 uM
[5] = 48 h, 1 µM, compound concentration 1 uM
[6] = 48 h, 10 µM, compound concentration 10 uM

Structure (SMILES): O=C(Nc1cc(-c2ccccc2)nn1-c1ccccc1F)c1ccc([N+](=O)[O-])cc1
- Population Apoptotic (%) (HEK-293T; [1]): 33% and 37%
- Population Fragmented Nuclei (%) (HEK-293T; [1]): 7% and 6%
- Population Healthy Nuclei (%) (HEK-293T; [1]): 78% and 83%
- Population Hoechst High Intensity Objects (%) (HEK-293T; [1]): 9% and 6%
- Population Membrane Permeable-Phenotype (%) (HEK-293T; [1]): 0%
- Population Mitochondria Different-Phenotype (%) (HEK-293T; [1]): 31% and 48%
- Population Mitotic Cells (%) (HEK-293T; [1]): 66% and 62%
- Population Normal (%) (HEK-293T; [1]): 90% and 94%
- Population Pyknosed Nuclei (%) (HEK-293T; [1]): 13% and 9%
- Population Tubulin-Different-Phenotype (%) (HEK-293T; [1]): 19%
- Total Cell Count (HEK-293T; [1]): 402 and 417
- Population Apoptotic (%) (HEK-293T; [2]): 37% and 44%
- Population Fragmented Nuclei (%) (HEK-293T; [2]): 10% and 6%
- Population Healthy Nuclei (%) (HEK-293T; [2]): 71% and 73%
- Population Hoechst High Intensity Objects (%) (HEK-293T; [2]): 5% and 6%
- Population Membrane Permeable-Phenotype (%) (HEK-293T; [2]): 0%
- Population Mitochondria Different-Phenotype (%) (HEK-293T; [2]): 41% and 65%
- Population Mitotic Cells (%) (HEK-293T; [2]): 62% and 55%
- Population Normal (%) (HEK-293T; [2]): 94% and 93%
- Population Pyknosed Nuclei (%) (HEK-293T; [2]): 17% and 20%
- Population Tubulin-Different-Phenotype (%) (HEK-293T; [2]): 40% and 45%
- Total Cell Count (HEK-293T; [2]): 342 and 367
- Population Apoptotic (%) (HEK-293T; [3]): 33% and 35%
- Population Fragmented Nuclei (%) (HEK-293T; [3]): 8% and 12%
- Population Healthy Nuclei (%) (HEK-293T; [3]): 78%
- Population Hoechst High Intensity Objects (%) (HEK-293T; [3]): 4%
- Population Membrane Permeable-Phenotype (%) (HEK-293T; [3]): 0% and 1%
- Population Mitochondria Different-Phenotype (%) (HEK-293T; [3]): 21% and 31%
- Population Mitotic Cells (%) (HEK-293T; [3]): 66% and 64%
- Population Normal (%) (HEK-293T; [3]): 95%
- Population Pyknosed Nuclei (%) (HEK-293T; [3]): 12% and 8%
- Population Tubulin-Different-Phenotype (%) (HEK-293T; [3]): 17% and 16%
- Total Cell Count (HEK-293T; [3]): 481 and 530
- Population Apoptotic (%) (HEK-293T; [4]): 15% and 22%
- Population Fragmented Nuclei (%) (HEK-293T; [4]): 9% and 7%
- Population Healthy Nuclei (%) (HEK-293T; [4]): 77% and 83%
- Population Hoechst High Intensity Objects (%) (HEK-293T; [4]): 2% and 3%
- Population Membrane Permeable-Phenotype (%) (HEK-293T; [4]): 0%
- Population Mitochondria Different-Phenotype (%) (HEK-293T; [4]): 35% and 47%
- Population Mitotic Cells (%) (HEK-293T; [4]): 84% and 77%
- Population Normal (%) (HEK-293T; [4]): 97% and 96%
- Population Pyknosed Nuclei (%) (HEK-293T; [4]): 13% and 8%
- Population Tubulin-Different-Phenotype (%) (HEK-293T; [4]): 35% and 33%
- Total Cell Count (HEK-293T; [4]): 434 and 482
- Population Apoptotic (%) (HEK-293T; [5]): 17% and 33%
- Population Fragmented Nuclei (%) (HEK-293T; [5]): 13% and 17%
- Population Healthy Nuclei (%) (HEK-293T; [5]): 79% and 74%
- Population Hoechst High Intensity Objects (%) (HEK-293T; [5]): 3% and 2%
- Population Membrane Permeable-Phenotype (%) (HEK-293T; [5]): 2%
- Population Mitochondria Different-Phenotype (%) (HEK-293T; [5]): 14% and 15%
- Population Mitotic Cells (%) (HEK-293T; [5]): 82% and 66%
- Population Normal (%) (HEK-293T; [5]): 96% and 97%
- Population Pyknosed Nuclei (%) (HEK-293T; [5]): 7%
- Population Tubulin-Different-Phenotype (%) (HEK-293T; [5]): 9% and 11%
- Total Cell Count (HEK-293T; [5]): 893 and 799
- Population Apoptotic (%) (HEK-293T; [6]): 22% and 20%
- Population Fragmented Nuclei (%) (HEK-293T; [6]): 12% and 15%
- Population Healthy Nuclei (%) (HEK-293T; [6]): 77%
- Population Hoechst High Intensity Objects (%) (HEK-293T; [6]): 2% and 3%
- Population Membrane Permeable-Phenotype (%) (HEK-293T; [6]): 2% and 1%
- Population Mitochondria Different-Phenotype (%) (HEK-293T; [6]): 19% and 27%
- Population Mitotic Cells (%) (HEK-293T; [6]): 77% and 79%
- Population Normal (%) (HEK-293T; [6]): 97% and 96%
- Population Pyknosed Nuclei (%) (HEK-293T; [6]): 9% and 6%
- Population Tubulin-Different-Phenotype (%) (HEK-293T; [6]): 23% and 26%
- Total Cell Count (HEK-293T; [6]): 671 and 666
- Population Apoptotic (%) (Fibroblast; [1]): 28% and 32%
- Population Fragmented Nuclei (%) (Fibroblast; [1]): 17% and 19%
- Population Healthy Nuclei (%) (Fibroblast; [1]): 71% and 55%
- Population Hoechst High Intensity Objects (%) (Fibroblast; [1]): 2% and 8%
- Population Membrane Permeable-Phenotype (%) (Fibroblast; [1]): 1% and 4%
- Population Mitochondria Different-Phenotype (%) (Fibroblast; [1]): 1% and 9%
- Population Mitotic Cells (%) (Fibroblast; [1]): 71% and 67%
- Population Normal (%) (Fibroblast; [1]): 97% and 91%
- Population Pyknosed Nuclei (%) (Fibroblast; [1]): 10% and 25%
- Population Tubulin-Different-Phenotype (%) (Fibroblast; [1]): 22% and 53%
- Total Cell Count (Fibroblast; [1]): 138 and 160
- Population Apoptotic (%) (Fibroblast; [2]): 28% and 45%
- Population Fragmented Nuclei (%) (Fibroblast; [2]): 10% and 25%
- Population Healthy Nuclei (%) (Fibroblast; [2]): 66% and 47%
- Population Hoechst High Intensity Objects (%) (Fibroblast; [2]): 2% and 6%
- Population Membrane Permeable-Phenotype (%) (Fibroblast; [2]): 1% and 6%
- Population Mitochondria Different-Phenotype (%) (Fibroblast; [2]): 4% and 3%
- Population Mitotic Cells (%) (Fibroblast; [2]): 71% and 54%
- Population Normal (%) (Fibroblast; [2]): 97% and 93%
- Population Pyknosed Nuclei (%) (Fibroblast; [2]): 22% and 26%
- Population Tubulin-Different-Phenotype (%) (Fibroblast; [2]): 48% and 77%
- Total Cell Count (Fibroblast; [2]): 170 and 149
- Population Apoptotic (%) (Fibroblast; [3]): 53% and 50%
- Population Fragmented Nuclei (%) (Fibroblast; [3]): 16% and 25%
- Population Healthy Nuclei (%) (Fibroblast; [3]): 74% and 53%
- Population Hoechst High Intensity Objects (%) (Fibroblast; [3]): 2% and 7%
- Population Membrane Permeable-Phenotype (%) (Fibroblast; [3]): 0% and 6%
- Population Mitochondria Different-Phenotype (%) (Fibroblast; [3]): 0% and 2%
- Population Mitotic Cells (%) (Fibroblast; [3]): 46% and 50%
- Population Normal (%) (Fibroblast; [3]): 97% and 92%
- Population Pyknosed Nuclei (%) (Fibroblast; [3]): 9% and 20%
- Population Tubulin-Different-Phenotype (%) (Fibroblast; [3]): 18% and 52%
